Active and inactive are the calls of the source. The calls are words filed in the database; no cut-off is given here. Bridge positions count the residues as written; N and C are the ends. Peptide text beside a SMILES is read from it. I, II: the chains in the order shown.
Tested on: Staphylococcus aureus
Test: Antimicrobial activity against methicillin-resistant Staphylococcus aureus CCARM 3696 by radial diffusion assay
Format: functional, organism-based
Method in brief: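 Radial diffusion. Washed mid-log MRSA (4 × 10^6 CFU) was mixed into 10 ml underlay of 1% agarose and 0.03% TSB in 9 mM NaP/1 mM sodium citrate, pH 7.4. Wells 3 mm wide received 5 μl of peptide at 200 μg/ml in 0.01% acetic acid. After 3 h at 37°C, a 1% agarose/6% TSB overlay was added and plates were incubated overnight. Clear zone diameter was read in units, 0.1 mm = 1 unit.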

Row | SMILES | Activity
1 | CC(C)C[C@H](NC(=O)CNC(=O)[C@H](Cc1cnc[nH]1)NC(=O)[C@H](Cc1cnc[nH]1)NC(=O)[C@H](CC(C)C)NC(=O)[C@H](CC(C)C)NC(=O)[C@H](C)NC(=O)[C@H](CCCCN)NC(=O)[C@@H](N)CCCCN)C(=O)N[C@@H](CC(N)=O)C(=O)N[C@@H](CSSC[C@H](NC(=O)[C@H](CC(N)=O)NC(=O)[C@H](CC(C)C)NC(=O)CNC(=O)[C@H](Cc1cnc[nH]1)NC(=O)[C@@H](N)Cc1cnc[nH]1)C(=O)N[C@@H](C)C(=O)N[C@@H](CCCCN)C(=O)NCC(=O)N[C@H](C(=O)N[C@@H](CC(C)C)C(=O)N[C@@H](C)C(N)=O)C(C)C)C(=O)N[C@@H](C)C(=O)N[C@@H](CCCCN)C(=O)NCC(=O)N[C@H](C(=O)N[C@@H](CC(C)C)C(=O)N[C@@H](C)C(N)=O)C(C)C (I: H-KKALLHHGLNCAKGVLA-NH2 / II: H-HHGLNCAKGVLA-NH2; disulfide I:11-II:6) | inactive
2 | CC(C)C[C@H](NC(=O)CNC(=O)[C@H](Cc1cnc[nH]1)NC(=O)[C@H](Cc1cnc[nH]1)NC(=O)[C@H](CC(C)C)NC(=O)[C@H](CC(C)C)NC(=O)[C@H](C)NC(=O)[C@H](CCCCN)NC(=O)[C@H](CCCCN)NC(=O)[C@H](Cc1c[nH]c2ccccc12)NC(=O)[C@@H](N)CCCCN)C(=O)N[C@@H](CC(N)=O)C(=O)N[C@@H](CSSC[C@H](NC(=O)[C@H](CC(N)=O)NC(=O)[C@H](CC(C)C)NC(=O)CNC(=O)[C@H](Cc1cnc[nH]1)NC(=O)[C@@H](N)Cc1cnc[nH]1)C(=O)N[C@@H](C)C(=O)N[C@@H](CCCCN)C(=O)NCC(=O)N[C@H](C(=O)N[C@@H](CC(C)C)C(=O)N[C@@H](C)C(N)=O)C(C)C)C(=O)N[C@@H](C)C(=O)N[C@@H](CCCCN)C(=O)NCC(=O)N[C@H](C(=O)N[C@@H](CC(C)C)C(=O)N[C@@H](C)C(N)=O)C(C)C (I: H-KWKKALLHHGLNCAKGVLA-NH2 / II: H-HHGLNCAKGVLA-NH2; disulfide I:13-II:6) | Active
3 | CC(C)C[C@H](NC(=O)CNC(=O)[C@H](Cc1cnc[nH]1)NC(=O)[C@H](Cc1cnc[nH]1)NC(=O)[C@H](CC(C)C)NC(=O)[C@H](CC(C)C)NC(=O)[C@H](C)NC(=O)[C@H](CCCCN)NC(=O)[C@H](CCCCN)NC(=O)[C@H](Cc1c[nH]c2ccccc12)NC(=O)[C@@H](N)CCCCN)C(=O)N[C@@H](CC(N)=O)C(=O)N[C@@H](CSSC[C@H](NC(=O)[C@H](CC(N)=O)NC(=O)[C@H](CC(C)C)NC(=O)CNC(=O)[C@H](Cc1cnc[nH]1)NC(=O)[C@H](Cc1cnc[nH]1)NC(=O)[C@@H](N)CC(C)C)C(=O)N[C@@H](C)C(=O)N[C@@H](CCCCN)C(=O)NCC(=O)N[C@H](C(=O)N[C@@H](CC(C)C)C(=O)N[C@@H](C)C(N)=O)C(C)C)C(=O)N[C@@H](C)C(=O)N[C@@H](CCCCN)C(=O)NCC(=O)N[C@H](C(=O)N[C@@H](CC(C)C)C(=O)N[C@@H](C)C(N)=O)C(C)C (I: H-KWKKALLHHGLNCAKGVLA-NH2 / II: H-LHHGLNCAKGVLA-NH2; disulfide I:13-II:7) | Active
